Source: ChEMBL document CHEMBL2321751, “Optimization of chloronitrobenzamides (CNBs) as therapeutic leads for human African trypanosomiasis (HAT)” (J Med Chem, 2013)
Converted amounts (≈) assume the structure as drawn. Values belong to the compound of their own block, whether it stands above or below them.

Legend:
[1] = tested on: Trypanosoma brucei gambiense; assay: Antitrypanosomal activity against Trypanosoma brucei gambiense STIB930 after 70 hrs by Alamar Blue assay; type: functional, organism-based; conditions: STIB930, 70 h
How it was run: (§1)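 T. b. gambiense strains were grown in HMI-9 with 15% heat-inactivated FBS and 5% human serum. 10000 trypanosomes per well were seeded into serial drug dilutions and held 70 h at 37 °C in humidified 5% CO2. Resazurin was then added for a further 4–6 h, and fluorescence was read (ex 536/em 588 nm). IC50 was taken by linear regression from sigmoidal dose-inhibition curves.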

[2] = tested on: Trypanosoma brucei rhodesiense; assay: Antitrypanosomal activity against bloodstream forms of wild type Trypanosoma brucei rhodesiense STIB900 after 70 hrs by Alamar Blue assay; type: functional, organism-based; conditions: STIB900, 70 h
How it was run: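 T. b. rhodesiense STIB 900 was cultured in MEM with Earle's salts and Baltz supplements (0.2 mM 2-mercaptoethanol, 1 mM Na-pyruvate, 0.5 mM hypoxanthine, 15% heat-inactivated horse serum). 2000 bloodstream forms per well were exposed to serial drug dilutions for 70 h at 37 °C in humidified 5% CO2. Resazurin followed for 2–4 h, read by fluorescence (ex 536/em 588 nm). IC50 came from sigmoidal curves by linear regression.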

[3] = tested on: Trypanosoma brucei gambiense; assay: Antitrypanosomal activity against Trypanosoma brucei gambiense KO48 after 70 hrs by Alamar Blue assay; type: functional, organism-based; conditions: KO48, 70 h; how it was run: as §1
[4] = tested on: Trypanosoma brucei gambiense; assay: Antitrypanosomal activity against Trypanosoma brucei gambiense DAL 898R after 70 hrs by Alamar Blue assay; type: functional, organism-based; how it was run: as §1
[5] = tested on: Trypanosoma brucei brucei; assay: Antitrypanosomal activity against Trypanosoma brucei brucei 221 after 48 hrs by Cell Titre Glo assay; type: functional, organism-based; conditions: Trypanosoma brucei, 221, 48 h
How it was run: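 Bloodstream-form parasites grown in HMI-9 with 10% heat-inactivated FBS, 10% Serum Plus and penicillin/streptomycin at 37 °C, 5% CO₂, to 1 × 10⁶ cells/mL. Diluted to 1 × 10⁴ cells/mL, then dosed with a DMSO dilution series by pin transfer. Incubated 48 h at 37 °C, 5% CO₂. Viability read by CellTiter-Glo luminescence. EC₅₀ from a variable-slope sigmoidal fit. Mean of six replicates, errors as 95% CI.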

[6] = tested on: Trypanosoma brucei brucei; assay: Antitrypanosomal activity against blood stream stage of Trypanosoma brucei brucei after 48 hrs by Cell Titre Glo assay; type: functional, organism-based
How it was run: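 Culture-adapted parasites were grown in HMI-9 with 10% heat-inactivated FBS, 10% Serum Plus and penicillin/streptomycin to 1 × 10⁶ cells/mL, then diluted to 1 × 10⁴ cells/mL. DMSO dilution series were pin-transferred and plates held 48 h at 37 °C in 5% CO2. After 30 min at room temperature, CellTiter-Glo was added and luminescence read after 8 min.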

[7] = tested on: BJ; assay: Cytotoxicity against human BJ cells after 72 hrs by Cell Titre Glo assay; type: cell-based
How it was run: (§2)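 Human cells grown to 80% confluence were plated in 384-well format and received compound dilutions by pin tool. After 72 h at 37 °C in 5% CO2, viability was measured by CellTiter-Glo luminescence.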

[8] = tested on: HepG2; assay: Cytotoxicity against human HepG2 cells after 72 hrs by Cell Titre Glo assay; type: cell-based; conditions: HepG2, 72 h; how it was run: as §2
[9] = Half life in human liver microsomes; type: ADME, Microsome
How it was run: (§3)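 Liver microsomes (human: pooled from 200 mixed-gender donors; mouse: female […]) were diluted in 0.1 M potassium phosphate, pH 7.4, with EDTA, then spiked from a 2 mM DMSO/acetonitrile compound stock. Reactions were started with cofactor solutions A+B and kept at 37 °C with shaking. Samples at 0, 0.5, 1, 2 and 4 h were quenched with cold methanol containing 10 μM warfarin and analysed by UPLC-MS (SIR). k = −2.303 × slope of log peak-area ratio versus time; t1/2 = 0.693/k.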

[10] = tested on: HEK293; assay: Cytotoxicity against HEK293 cells after 72 hrs by Cell Titre Glo assay; type: cell-based; conditions: Homo sapiens, HEK293, 72 h; how it was run: as §2
[11] = tested on: Raji; assay: Cytotoxicity against human Raji cells after 72 hrs by Cell Titre Glo assay; type: cell-based; how it was run: as §2
[12] = Half life in mouse liver microsomes; type: ADME, Microsome; how it was run: as §3
[13] = Kinetic solubility of the compound in PBS buffer at pH 7.4 after 18 hrs by UV spectrophotometric analysis; type: physicochemical; conditions: for solubility kinetic at 18 h: PBS buffer, pH 7.4, read-out: Kinetic_solubility; for Kinetic_solubility: buffer, pH 7.4, 18 h, BLD = below limit of detection
How it was run: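 Compound from a 10 mM stock was added to PBS pH 7.4 and left 18 h at room temperature. The suspension was filtered, and the filtrate was mixed 1:1 with 1-propanol. Solubility was derived from UV spectrum AUC (250–500 nm) relative to a 1-propanol/PBS reference. Run in triplicate.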

[14] = Permeability of the compound at pH 7.4 by PAMPA; type: ADME; conditions: for Papp: PAMPA, read-out: permeability
How it was run: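 Compound (10 mM DMSO stock) was diluted in system solution buffer pH 7.4 and placed in the donor chamber of a PAMPA sandwich whose membrane was coated with GIT lipid. Acceptor buffer filled the acceptor chamber, and the assembly was stirred for 30 min. Donor and acceptor UV spectra (250–500 nm) were compared with a reference to give the permeability coefficient. Run in triplicate.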

Structure (SMILES): Nc1nc(N)nc(Nc2ccc([As]3SCC(CO)S3)cc2)n1 (configuration not stated) [MELARSOPROL]
EC50 [1]: 6.7 nM
EC50 [2]: 7.2 nM
EC50 [3]: 14 nM
EC50 [4]: 12 nM

EC50 [1]: 0.7 nM
EC50 [5]: 12 nM
EC50 [2]: 0.6 nM
EC50 [3]: 51 nM
EC50 [4]: 0.9 nM
Structure (SMILES): N=C(N)c1ccc(OCCCCCOc2ccc(C(=N)N)cc2)cc1 [PENTAMIDINE]

EC50 [6]: 1800 nM
Structure (SMILES): O=C(Nc1cccc(Br)c1)c1cc([N+](=O)[O-])ccc1Cl

EC50 [6]: 950 nM
Structure (SMILES): O=C(Nc1ccc(F)c(Cl)c1)c1cc([N+](=O)[O-])ccc1Cl

EC50 [6]: 1800 nM
Structure (SMILES): O=C(Nc1ccc([N+](=O)[O-])cc1)c1cc([N+](=O)[O-])ccc1Cl

EC50 [1]: 170 nM
EC50 [5]: 58 nM
EC50 [2]: 140 nM
half-life [9]: > 4 h
half-life [12]: > 4 h
Structure (SMILES): O=C(Nc1ccc(F)c(-c2nc3ccccc3s2)c1)c1cc([N+](=O)[O-])c(N2CCNCC2)cc1Cl
EC50 [7]: > 25000 nM
EC50 [8]: > 25000 nM
EC50 [10]: > 25000 nM
EC50 [11]: > 25000 nM

EC50 [1]: 73 nM
EC50 [5]: 140 nM
EC50 [2]: 170 nM
solubility kinetic at 18 h [13]: 0.5 µM (≈ 0.269 µg/mL)
Papp [14]: 676 ×10⁻⁶ cm/s
Structure (SMILES): COc1ccc(-c2nc3ccccc3s2)cc1NC(=O)c1cc([N+](=O)[O-])c(N2CCN(C)CC2)cc1Cl
EC50 [7]: > 25000 nM
EC50 [8]: > 25000 nM
EC50 [10]: > 25000 nM
EC50 [11]: > 25000 nM

EC50 [1]: 820 nM
EC50 [5]: 1100 nM
EC50 [2]: 1800 nM
EC50 [3]: 1300 nM
solubility kinetic at 18 h [13]: 0.58 µM (≈ 0.22 µg/mL)
EC50 [4]: 1600 nM
Papp [14]: 8 ×10⁻⁶ cm/s
Structure (SMILES): O=C(Nc1ccc(Cl)c(C(F)(F)F)c1)c1cc([N+](=O)[O-])ccc1Cl
EC50 [7]: > 27000 nM
EC50 [8]: > 27000 nM
EC50 [10]: > 27000 nM
EC50 [11]: > 27000 nM

EC50 [6]: 3100 nM
Structure (SMILES): O=C(Nc1cccc(-c2nc3ncccc3o2)c1)c1cc([N+](=O)[O-])ccc1Cl

EC50 [6]: 1600 nM
Structure (SMILES): O=C(Nc1nc2ccccc2s1)c1cc([N+](=O)[O-])ccc1Cl

EC50 [1]: 63 nM
EC50 [5]: 120 nM
EC50 [2]: 73 nM
half-life [9]: 3.7 h
Kinetic_solubility [13]: BLD
permeability ([14]; pampa, BLD = below limit of detection): BLD
half-life [12]: > 4 h
Structure (SMILES): COc1ccc(-c2nc3ccccc3s2)cc1NC(=O)c1cc([N+](=O)[O-])ccc1Cl
EC50 [7]: > 25000 nM
EC50 [8]: > 25000 nM
EC50 [10]: > 25000 nM
EC50 [11]: > 25000 nM

EC50 [6]: 2800 nM
Structure (SMILES): O=C(Nc1ccc2oc(-c3ccccc3Cl)nc2c1)c1cc([N+](=O)[O-])ccc1Cl

EC50 [6]: 500 nM
Structure (SMILES): COc1cccc2sc(NC(=O)c3cc([N+](=O)[O-])ccc3Cl)nc12

EC50 [6]: 950 nM
Structure (SMILES): O=C(Nc1cccc(C(F)(F)F)c1)c1cc([N+](=O)[O-])ccc1Cl

EC50 [1]: 560 nM
EC50 [5]: 2500 nM
EC50 [2]: 1500 nM
EC50 [3]: 630 nM
Kinetic_solubility [13]: BLD
EC50 [4]: 1600 nM
Papp [14]: 37 ×10⁻⁶ cm/s
Structure (SMILES): O=C(Nc1nc(-c2ccc(F)c(F)c2)cs1)c1cc([N+](=O)[O-])ccc1Cl
EC50 [7]: > 27000 nM
EC50 [8]: > 27000 nM
EC50 [10]: 8300 nM
EC50 [11]: 13000 nM

EC50 [6]: 6100 nM
Structure (SMILES): O=C(Nc1ccc(-c2nc3ccccc3o2)cc1)c1cc([N+](=O)[O-])ccc1Cl

EC50 [6]: 2100 nM
Structure (SMILES): COc1ccc(OC)c(-c2csc(NC(=O)c3cc([N+](=O)[O-])ccc3Cl)n2)c1

EC50 [6]: 400 nM
Structure (SMILES): O=C(Nc1nc(-c2ccc(F)cc2F)cs1)c1cc([N+](=O)[O-])ccc1Cl

EC50 [6]: 540 nM
Structure (SMILES): Cc1sc(NC(=O)c2cc([N+](=O)[O-])ccc2Cl)nc1-c1ccccc1
